COUP-TFII inh: blocks human COUP-TFII nuclear receptor; hit rate 0.7% among 370,000; inhibition, % at 8.6 µM; AID 686940; HEK293T NGFI-A luciferase reporter, luminescence; P24468;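 active = inhibition above a per-plate cutoff, mean inhibition of test wells between control levels plus 3 SD, cut at about 38% in these data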;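 note: cells cotransfected with COUP-TFII expression vector driving the NGFI-A reporter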
NR2E3 ag-1: NR2E3 (human) agonism; Q9Y5X4; hit rate 0.12% among 320,000; inhibition of corepressor binding, % at 4.78 µM; AID 2300; GST-NR2E3/biotin-RetCOR TR-FRET, 1536-well;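 active = percent inhibition above the cutoff of mean plus 3 SD of all tested compounds, set per screening campaign, cut at about 20% in these data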
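Test system – NR2E3–RetCOR corepressor complex · Quantity – NR2E3 fusion 1.35 nM · Buffer or medium – Tris pH 7.5 · Incubation – Compound–protein incubation for 5 h at 4 °C · Technique – TR-FRET, Eu(K)-anti-GST donor, streptavidin-D2 acceptor, ex 340, em 617/671 nm · Evaluation – percent inhibition of 671/617 nm emission ratio versus biotin and DMSO controls · Plate – 1536-well format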
CHT allo act: allosterically activates the human high affinity choline transporter; Q9GZV3; CHT-expressing cells, membrane potential dye, choline EC20; stronger effect = higher value; LV-AA mutant CHT in HEK293 cells; hit rate 0.49% among 310,000; AID 488977; B-score at 10 µM;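 active = initial fluorescence not abnormally high and integrated response B-score, plate-corrected, over 3 SD above library mean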
Target sequence (Q9GZV3 whole entry, looked up): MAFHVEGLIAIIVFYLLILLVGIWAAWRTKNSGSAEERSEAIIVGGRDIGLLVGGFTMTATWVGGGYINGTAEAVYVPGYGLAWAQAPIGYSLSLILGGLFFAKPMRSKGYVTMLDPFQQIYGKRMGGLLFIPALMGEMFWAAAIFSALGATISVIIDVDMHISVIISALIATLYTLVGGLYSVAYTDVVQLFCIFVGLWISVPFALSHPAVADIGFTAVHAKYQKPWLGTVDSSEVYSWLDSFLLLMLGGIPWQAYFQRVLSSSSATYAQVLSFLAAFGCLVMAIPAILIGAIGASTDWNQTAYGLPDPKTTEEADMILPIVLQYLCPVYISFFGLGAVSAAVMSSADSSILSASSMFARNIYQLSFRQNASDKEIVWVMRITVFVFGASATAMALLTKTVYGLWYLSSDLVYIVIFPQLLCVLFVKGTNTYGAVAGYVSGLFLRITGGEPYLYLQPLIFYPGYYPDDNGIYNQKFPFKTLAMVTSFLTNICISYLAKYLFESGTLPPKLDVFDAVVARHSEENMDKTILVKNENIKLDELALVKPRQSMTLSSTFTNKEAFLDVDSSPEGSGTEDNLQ
NR2E3 ag-2: human photoreceptor-specific nuclear receptor agonism | Q9Y5X4 | CHO-S Gal4-NCOR/VP16-NR2E3 two-hybrid, luciferase | inhibition of corepressor binding, % at 3.98 µM | hit rate 0.35% among 360,000 | AID 602229;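 active = inhibition above the mean of all tested compounds plus 3 SD, cut at about 70% in these data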;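 note: higher means lower luciferase signal from less NR2E3 corepressor binding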
GalR3 antag: antagonists of human GalR3. O60755. HEK293 GalR3-CNG cAMP membrane potential fluorescence; galR3 body fused to GalR1 C-terminus. inhibition, % at 3 µM. hit rate 0.44% among 360,000. AID 651719;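 active = inhibition above the screen-wide average plus 3 SD, cut at about 13% in these data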;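 note: forskolin and galanin both at EC90 stimulate the cells; cAMP rise reported by CNG channel membrane potential dye signal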
CHT block: inhibitors of human choline transporter CHT | Q9GZV3 | CHT-expressing cells, membrane potential dye, choline response; stronger effect = lower value | B-score at 10 µM | hit rate 0.86% among 310,000 | AID 488975;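 active = B-score over 3 SD under the library average, and starting fluorescence ratio not unusually high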;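 note: choline stimulus applied at its EC90 after an EC20 pre-addition; B-score computed on integrated fluorescence ratio after choline addition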
CHT inh conf: human CHT inhibition, confirmatory screen | shares compounds with CHT block | CHT-expressing cells, choline membrane potential dye; LV-to-AA substituted CHT, HEK293 cells | CHT activity remaining % of control (stronger effect = lower value), % at 10 µM | hit rate 70% among 2,400 | AID 493221;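 active = choline transporter activity left, mean of duplicates at 10 µM, below buffer-only control mean minus 3 SD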;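 note: depolarization triggered by choline at its EC90 following an EC20 pre-addition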
HEK293 MPD ctr: activity in parental HEK293 cells lacking CHT; hit rate 4% among 2,400; shares compounds with CHT block; membrane potential ratio readout (active if shifted either direction beyond buffer ±3SD; no single direction) at 10 µM; membrane potential dye, choline response; active = decrease or increase beyond buffer ±3SD;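 note: parental cells lack the transporter so any hit is non-specific; ratio is peak minus trough fluorescence over baseline after EC90 choline challenge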
Large screens that a line does not name were inactive (follow-up assays come after a bar, where shown). Most compounds without a hit are left out; they make up all but 2.3% or so of the library.

C#CCCN([C@H](C(=O)OC)C(C)CC)S(=O)(=O)c1ccccc1Br (stereo not given in full)	none (no result: NR2E3 ag-1, CHT allo act, NR2E3 ag-2, GalR3 antag, CHT block)
C#CC[N+](C)(C)CCCCCCCC	none
CC(C)(C)c1ccc(-c2nnc3sc(COc4ccccc4)nn23)cc1	none (no result: NR2E3 ag-1, CHT allo act, NR2E3 ag-2, GalR3 antag, CHT block)
O=C1c2cccnc2C(=O)N1Cc1ccc(S(=O)(=O)N2CCOc3ccc(Cl)cc32)cc1	CHT block -5.1 (no result: COUP-TFII inh, GalR3 antag) | CHT inh conf inactive | HEK293 MPD ctr inactive
C=CCN(Cc1ccc2c(c1)OCO2)C(C#CC1CC1)C(C)C (stereo not given)	none (no result: NR2E3 ag-1, CHT allo act, NR2E3 ag-2, GalR3 antag, CHT block)
Cc1csc(=N)n1CC(=O)N1CCc2ccccc21	CHT block -9.6 | CHT inh conf 21% | HEK293 MPD ctr inactive
CCCCCC(=O)Nc1ccc(Cc2ccncc2)cc1	none
CCC[C@H]1[C@@H](N(C)Cc2ccccc2)CC[C@@]23CCCN2C(=O)CCC[C@@H]13	none (no result: NR2E3 ag-1, CHT allo act, NR2E3 ag-2, GalR3 antag, CHT block)
O=C(c1ccco1)N1CCN(C(=O)c2cc3sccc3n2Cc2ccccc2)CC1	CHT block -5.9 | CHT inh conf inactive | HEK293 MPD ctr inactive
Cc1cccc(C(=O)NNC(=S)NC(=O)c2ccccc2)c1	CHT block -7.4 | CHT inh conf 41% | HEK293 MPD ctr inactive
Cc1ccc(-c2nn(-c3ccccn3)c(=O)c3ccccc23)cc1	CHT block -5.22 | CHT inh conf 66.6% | HEK293 MPD ctr inactive
CCCCn1nc2cc(C(=O)NCCc3cccs3)ccc2c1OCC	CHT block -9.2 | CHT inh conf 24% | HEK293 MPD ctr inactive
COC(=O)CCCn1cc(CN2CC=CS2(=O)=O)nn1	none (no result: NR2E3 ag-1, CHT allo act, NR2E3 ag-2, GalR3 antag, CHT block)
O=S(=O)(NCC1CCCO1)c1ccc(Oc2ccccc2)cc1 (stereo not given)	CHT block -5.6 | CHT inh conf inactive | HEK293 MPD ctr inactive
CCSc1cnn(-c2ccccc2)c(=O)c1Cl	none
O=C(NCCO)[C@H](Cc1ccccc1)NC1(C(=O)NCCc2c[nH]c3ccccc23)CCCCC1	none (no result: NR2E3 ag-1, CHT allo act, NR2E3 ag-2, GalR3 antag, CHT block)
COc1ccc(CN2C[C@]3(C=C4CCCCC4n4c(=O)n(-c5ccccc5)c(=O)n43)N=C2NC(=O)c2ccccc2)c(OC)c1 (stereo not given in full)	none (no result: NR2E3 ag-1, CHT allo act, NR2E3 ag-2, GalR3 antag, CHT block)
Cc1ccc(OCc2nnc(SCC(=O)c3ccc(-c4ccccc4)cc3)n2Cc2ccco2)cc1	none (no result: NR2E3 ag-1, CHT allo act, NR2E3 ag-2, GalR3 antag, CHT block)
CCOC(=O)c1c(NC(=O)CCN2C(=O)c3cccc([N+](=O)[O-])c3C2=O)sc(C(=O)OC(C)C)c1C	CHT block -7.5 | CHT inh conf 70% | HEK293 MPD ctr inactive
Cc1ccccc1NS(=O)(=O)c1cc2c3c(c1)CC(=O)N3CCC2	none
Cn1c(/C=N/O)nc2ccccc21	none
O=C(O)CC(Cc1ccc(Cl)cc1)C(=O)Nc1cc(Cl)ccc1Cl (stereo not given)	CHT block -5.3 | CHT inh conf 53% | HEK293 MPD ctr inactive
NC(=O)CC(NC(=O)c1ccccc1)c1ccc(N2CCCCCC2)c([N+](=O)[O-])c1 (stereo not given)	CHT block -8.6 | CHT inh conf 13% | HEK293 MPD ctr inactive
COc1cccc(C(=O)C(C#N)=C(SC)SC)c1	CHT block -5.8 | CHT inh conf 36% | HEK293 MPD ctr inactive
Cc1ccc(C(C)NC(=S)NC2CCCCC2)cc1C (stereo not given)	CHT block -12 (no result: NR2E3 ag-1) | CHT inh conf 22% | HEK293 MPD ctr inactive
CCc1nn2c(NCCOC)cc(C)nc2c1-c1ccc(F)cc1	CHT block -5.1 | CHT inh conf 48% | HEK293 MPD ctr inactive
O=C(N/N=C/c1cccs1)c1cccc(NC(=O)c2ccc(Cl)cc2)c1	none (no result: NR2E3 ag-2)
CC(=O)/C(C#N)=C1\NC(=O)C(Cc2ccc(C)c(Cl)c2)S1 (stereo not given)	CHT block -7 | CHT inh conf inactive | HEK293 MPD ctr inactive
O=C(CSc1nnc(-c2ccco2)n1Cc1ccccc1)NCc1ccccc1	none
CCc1c(C)nc2ncnn2c1Nc1ccccc1C	none (no result: NR2E3 ag-1)
CC(NC(=O)NC1CCCCC1)c1ccc2c(c1)OCO2 (stereo not given)	CHT block -6.7 | CHT inh conf 66% | HEK293 MPD ctr inactive
COc1ccc(C(=O)NC2CCc3ccccc32)cc1OC1CCN(C(C)C)CC1 (stereo not given)	CHT block -8.95 | CHT inh conf 16.3% | HEK293 MPD ctr inactive
CC1CCC2(CCC(=O)N2CCCOC(=O)c2ccccc2)CC1 (stereo not given)	none (no result: NR2E3 ag-1, CHT allo act, NR2E3 ag-2, GalR3 antag, CHT block)
COc1cc2nc(=S)n3[nH]c(CCn4c(C)nc5ccccc54)nc3c2cc1OC	none
CCOC(=O)c1sc(NC(=O)CCN2CCN(C)CC2)c(C(=O)OCC)c1C	CHT block -5.3 | CHT inh conf 47% | HEK293 MPD ctr inactive
COc1ccc(NC(=O)CCN2C(=O)c3cccc([N+](=O)[O-])c3C2=O)cc1	CHT block -11 | CHT inh conf inactive | HEK293 MPD ctr inactive
Nn1c(SCC(=O)Nc2ccccc2-c2ccccc2)nnc1-c1cc(-c2ccc(Cl)cc2)n[nH]1	none (no result: NR2E3 ag-1, CHT allo act, NR2E3 ag-2, GalR3 antag, CHT block)
COc1ccc(NC(=O)C(=O)NNC(=O)c2cccs2)cc1	none
COC(=O)CNC(c1ccccc1)c1cc(Br)ccc1N (stereo not given)	none
COC(=O)C1CN(Cc2cn(CCOC(C)=O)nn2)CCS(=O)(=O)N1Cc1ccccc1 (stereo not given)	none (no result: NR2E3 ag-1, CHT allo act, NR2E3 ag-2, GalR3 antag, CHT block)
CC(C)OP(=O)(OC(C)C)/C(C=O)=N\Nc1ccc([N+](=O)[O-])cc1	CHT block -8.43 | CHT inh conf inactive | HEK293 MPD ctr inactive
COc1ccc(C2CCC3(CCC(=O)N3CCO)CC2)cc1 (stereo not given)	none (no result: NR2E3 ag-1, CHT allo act, NR2E3 ag-2, GalR3 antag, CHT block)
Cn1cc(C2(c3c[nH]c4ccccc34)CCN(C(=O)OC(C)(C)C)CC2)c2ccccc21	none (no result: NR2E3 ag-1, CHT allo act, NR2E3 ag-2, GalR3 antag, CHT block)
COCCCNC(=O)C[C@H]1C[C@@]2(C(=O)OC)C(=C[C@H](COCc3ccccc3)O[C@@H]2C)N(Cc2ccccc2)C1=O	none (no result: NR2E3 ag-1, CHT allo act, NR2E3 ag-2, GalR3 antag, CHT block)
Cc1ccccc1NS(=O)(=O)c1ccc(N2CCCC2=O)cc1	CHT block -5 | CHT inh conf inactive | HEK293 MPD ctr inactive
CCOc1cccc(C2CC(=O)Nc3cc(OC)c(OC)cc32)c1 (stereo not given)	CHT block -6.7 | CHT inh conf inactive | HEK293 MPD ctr inactive
Cc1ccc(-c2csc3ncnc(-n4nnc5ccccc54)c23)cc1	CHT block -7.5 | CHT inh conf 63% | HEK293 MPD ctr inactive
COc1ccc(N(C(=O)Cn2nnc3ccccc32)C(C(=O)NCc2ccco2)c2ccncc2)cc1 (stereo not given)	CHT block -10 | CHT inh conf inactive | HEK293 MPD ctr inactive
CCc1nnc(NC(=O)c2nc(S(=O)(=O)Cc3cccc(C)c3)ncc2Cl)s1	CHT block -6.1 | CHT inh conf 30% | HEK293 MPD ctr inactive

Screening results (PubChem)
